Results from ChEMBL document CHEMBL1806410, “Design and synthesis of pyridine-substituted itraconazole analogues with improved antifungal activities, water solubility and bioavailability” (Bioorg Med Chem Lett, 2011).
Converted amounts (≈) assume the structure as drawn.

Columns and labels:
Aspergillus flavus [1] = experiment: Antifungal activity against Aspergillus flavus JLC 40437 by broth microdilution method; type: functional
In short: (§1)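 MICs were determined by broth microdilution following NCCLS guidelines (M38-P for filamentous fungi). The panel covered four yeast species and two Aspergillus species, with two strains per species. Itraconazole served as positive control.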

Pichia kudriavzevii [2] = experiment: Antifungal activity against Candida krusei JLC 30386 by broth microdilution method; type: functional; in short: as §1
Cryptococcus neoformans [3] = experiment: Antifungal activity against Cryptococcus neoformans JLC 50123 by broth microdilution method; type: functional; in short: as §1
Candida albicans [4] = experiment: Antifungal activity against Candida albicans JLC 31374 by broth microdilution method; type: functional; in short: as §1
Aspergillus fumigatus [5] = experiment: Antifungal activity against Aspergillus fumigatus JLC 30883 by broth microdilution method; type: functional; in short: as §1
Pichia kudriavzevii [6] = experiment: Antifungal activity against Candida krusei JLC 30366 by broth microdilution method; type: functional; in short: as §1
Cryptococcus neoformans [7] = experiment: Antifungal activity against Cryptococcus neoformans JLC 50122 by broth microdilution method; type: functional; in short: as §1
Aspergillus fumigatus [8] = experiment: Antifungal activity against Aspergillus fumigatus JLC 30506 by broth microdilution method; type: functional; in short: as §1
Candida parapsilosis [9] = experiment: Antifungal activity against Candida parapsilosis JLC 30365 by broth microdilution method; type: functional; details: Lodderomyces parapsilosis; in short: as §1
Candida albicans [10] = experiment: Antifungal activity against Candida albicans JLC 30364 by broth microdilution method; type: functional; in short: as §1
Aspergillus flavus [11] = experiment: Antifungal activity against Aspergillus flavus JLC 30784 by broth microdilution method; type: functional; in short: as §1
Candida parapsilosis [12] = experiment: Antifungal activity against Candida parapsilosis JLC 30275 by broth microdilution method; type: functional; details: Lodderomyces parapsilosis; in short: as §1
[13] = Solubility of the compound in water at pH 1.2; type: physicochemical
[14] = AUC (0 to t) in rat at 10 mg/kg, po administered as single dose; type: ADME, organism-based; set-up: dose 10 mg/kg, route oral; details: plasma
In short: (§2)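 Rats received a single dose of compound, either oral (10 mg/kg) or intravenous (10, 5 or 2.5 mg/kg). Plasma levels were followed, and the reported parameters were Cmax, Tmax, AUC0–t, half-life, clearance and bioavailability (F).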

[15] = Half life in rat at 10 mg/kg, po administered as single dose; type: ADME, organism-based; set-up: dose 10 mg/kg, route oral; details: in vivo; in short: as §2
[16] = Cmax in rat at 10 mg/kg, po administered as single dose; type: ADME, organism-based; set-up: dose 10 mg/kg, route oral; details: in vivo; in short: as §2
[17] = Tmax in rat at 10 mg/kg, po administered as single dose; type: ADME, organism-based; set-up: dose 10 mg/kg, route oral; details: in vivo; in short: as §2
[18] = AUC (0 to t) in rat at 10 mg/kg, iv administered as single dose; type: ADME, organism-based; set-up: dose 10 mg/kg, route intravenous; details: plasma; in short: as §2
[19] = Clearance in rat at 10 mg/kg, iv administered as single dose; type: ADME, organism-based; set-up: dose 10 mg/kg, route intravenous; details: in vivo; in short: as §2
[20] = Oral bioavailability in rat at 10 mg/kg, administered as single dose; type: ADME, organism-based; details: in vivo; in short: as §2
[21] = Half life in rat at 10 mg/kg, iv administered as single dose; type: ADME, organism-based; set-up: dose 10 mg/kg, route intravenous; details: in vivo; in short: as §2

SMILES | MIC (Aspergillus flavus [1]) [µg/mL] | MIC (Pichia kudriavzevii [2]) [µg/mL] | MIC (Cryptococcus neoformans [3]) [µg/mL] | MIC (Candida albicans [4]) [µg/mL] | MIC (Aspergillus fumigatus [5]) [µg/mL] | MIC (Pichia kudriavzevii [6]) [µg/mL] | MIC (Cryptococcus neoformans [7]) [µg/mL] | MIC (Aspergillus fumigatus [8]) [µg/mL] | MIC (Candida parapsilosis [9]) [µg/mL] | MIC (Candida albicans [10]) [µg/mL] | MIC (Aspergillus flavus [11]) [µg/mL] | MIC (Candida parapsilosis [12]) [µg/mL] | further results
CCC(C)n1ncn(-c2ccc(N3CCN(c4ccc(OC[C@H]5CO[C@](Cn6cncn6)(c6ccc(F)cc6F)O5)cc4)CC3)cn2)c1=O (stereo not given in full) | 0.5 (≈ 0.742 µM) | 0.0625 (≈ 0.0928 µM) | 1 (≈ 1.48 µM) | 0.03 (≈ 0.0445 µM) | 0.5 (≈ 0.742 µM) | 0.0625 (≈ 0.0928 µM) | 1 (≈ 1.48 µM) | 0.5 (≈ 0.742 µM) | 0.5 (≈ 0.742 µM) | 0.03 (≈ 0.0445 µM) | 0.5 (≈ 0.742 µM) | 0.5 (≈ 0.742 µM) | –
CC(C)Cn1ncn(-c2ccc(N3CCN(c4ccc(OC[C@H]5CO[C@](Cn6cncn6)(c6ccc(F)cc6F)O5)cc4)CC3)cn2)c1=O | 0.0625 (≈ 0.0928 µM) | 0.125 (≈ 0.186 µM) | 0.25 (≈ 0.371 µM) | 0.015 (≈ 0.0223 µM) | 0.125 (≈ 0.186 µM) | 0.125 (≈ 0.186 µM) | 0.25 (≈ 0.371 µM) | 0.125 (≈ 0.186 µM) | 0.25 (≈ 0.371 µM) | 0.015 (≈ 0.0223 µM) | 0.0625 (≈ 0.0928 µM) | 0.25 (≈ 0.371 µM) | –
CCC(CC)n1ncn(-c2ccc(N3CCN(c4ccc(OC[C@H]5CO[C@](Cn6cncn6)(c6ccc(F)cc6F)O5)cc4)CC3)cn2)c1=O | 0.0625 (≈ 0.0909 µM) | 0.125 (≈ 0.182 µM) | 0.125 (≈ 0.182 µM) | 0.0625 (≈ 0.0909 µM) | 0.5 (≈ 0.727 µM) | 0.125 (≈ 0.182 µM) | 0.125 (≈ 0.182 µM) | 0.5 (≈ 0.727 µM) | 0.5 (≈ 0.727 µM) | 0.0625 (≈ 0.0909 µM) | 0.0625 (≈ 0.0909 µM) | 0.5 (≈ 0.727 µM) | –
CCC(C)n1ncn(-c2ccc(N3CCN(c4ccc(OCC5COC(Cn6cncn6)(c6ccc(Cl)cc6Cl)O5)cc4)CC3)cc2)c1=O (stereo not given) [ITRACONAZOLE] | 0.125 (≈ 0.177 µM) | 0.0625 (≈ 0.0886 µM) | 1 (≈ 1.42 µM) | 0.125 (≈ 0.177 µM) | 0.25 (≈ 0.354 µM) | 0.0625 (≈ 0.0886 µM) | 1 (≈ 1.42 µM) | 0.25 (≈ 0.354 µM) | 0.25 (≈ 0.354 µM) | 0.125 (≈ 0.177 µM) | 0.125 (≈ 0.177 µM) | 0.25 (≈ 0.354 µM) | AUC(0-t) [18]: 343 ng·h/mL; clearance [19]: 322 mL/min/kg; solubility ([13]; buffer): 16 µg/mL (≈ 22.7 µM); AUC(0-t) [14]: 27.5 ng·h/mL; bioavailability [20]: 8%; half-life [15]: 2.57 h; Cmax [16]: 6.28 ng/mL; half-life [21]: 22 h; Tmax [17]: 3 h

Continued by falling MIC (Aspergillus flavus [1]), values first:

MIC (Aspergillus flavus [1]) [µg/mL] | MIC (Pichia kudriavzevii [2]) [µg/mL] | MIC (Cryptococcus neoformans [3]) [µg/mL] | MIC (Candida albicans [4]) [µg/mL] | MIC (Aspergillus fumigatus [5]) [µg/mL] | MIC (Pichia kudriavzevii [6]) [µg/mL] | MIC (Cryptococcus neoformans [7]) [µg/mL] | MIC (Aspergillus fumigatus [8]) [µg/mL] | MIC (Candida parapsilosis [9]) [µg/mL] | MIC (Candida albicans [10]) [µg/mL] | MIC (Aspergillus flavus [11]) [µg/mL] | MIC (Candida parapsilosis [12]) [µg/mL] | SMILES | further results
0.125 (≈ 0.189 µM) | 0.0625 (≈ 0.0947 µM) | 0.25 (≈ 0.379 µM) | 0.0075 (≈ 0.0114 µM) | 0.125 (≈ 0.189 µM) | 0.0625 (≈ 0.0947 µM) | 0.25 (≈ 0.379 µM) | 0.125 (≈ 0.189 µM) | 0.25 (≈ 0.379 µM) | 0.0075 (≈ 0.0114 µM) | 0.125 (≈ 0.189 µM) | 0.25 (≈ 0.379 µM) | CC(C)n1ncn(-c2ccc(N3CCN(c4ccc(OC[C@H]5CO[C@](Cn6cncn6)(c6ccc(F)cc6F)O5)cc4)CC3)cn2)c1=O | solubility ([13]; water, read-out: solubility): 320 µg/mL (≈ 485 µM); AUC(0-t) [14]: 1220 ng·h/mL; half-life [15]: 3.45 h; Cmax [16]: 159 ng/mL; Tmax [17]: 3 h
0.125 (≈ 0.185 µM) | 0.0625 (≈ 0.0925 µM) | 0.0625 (≈ 0.0925 µM) | 0.0625 (≈ 0.0925 µM) | 1 (≈ 1.48 µM) | 0.0625 (≈ 0.0925 µM) | 0.0625 (≈ 0.0925 µM) | 1 (≈ 1.48 µM) | 0.5 (≈ 0.74 µM) | 0.0625 (≈ 0.0925 µM) | 0.125 (≈ 0.185 µM) | 0.5 (≈ 0.74 µM) | CC(CO)n1ncn(-c2ccc(N3CCN(c4ccc(OC[C@H]5CO[C@](Cn6cncn6)(c6ccc(F)cc6F)O5)cc4)CC3)cn2)c1=O (stereo not given in full) | –
0.125 (≈ 0.181 µM) | < 0.0156 | 0.03 (≈ 0.0435 µM) | < 0.0156 | 0.5 (≈ 0.725 µM) | < 0.0156 | 0.03 (≈ 0.0435 µM) | 0.5 (≈ 0.725 µM) | < 0.0156 | < 0.0156 | 0.125 (≈ 0.181 µM) | < 0.0156 | CC(CO)Cn1ncn(-c2ccc(N3CCN(c4ccc(OC[C@H]5CO[C@](Cn6cncn6)(c6ccc(F)cc6F)O5)cc4)CC3)cn2)c1=O (stereo not given in full) | –
0.03 (≈ 0.0453 µM) | 0.03 (≈ 0.0453 µM) | < 0.0156 | < 0.0156 | 0.5 (≈ 0.756 µM) | 0.03 (≈ 0.0453 µM) | < 0.0156 | 0.5 (≈ 0.756 µM) | 0.0156 (≈ 0.0236 µM) | < 0.0156 | 0.03 (≈ 0.0453 µM) | 0.0156 (≈ 0.0236 µM) | O=c1n(-c2ccc(N3CCN(c4ccc(OC[C@H]5CO[C@](Cn6cncn6)(c6ccc(F)cc6F)O5)cc4)CC3)cn2)cnn1CCO | –
